In general, MIC refers to the lowest concentration found to suppress growth. A high value points to a need for much substance.

Each structure is given as a SMILES string. In brackets after ≈: the same amount, converted by molar mass.

In experiment [1] the test system is Staphylococcus aureus. The experiment is described as follows: Activity at Staphylococcus aureus wild-type DNA topoisomerase 4 subunit ParC. In short, it runs like this: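 Recombinant S. aureus topoisomerase IV (wild-type ParC with ParE; specific activity 25 to 30 U per μg). Stopped with SDS/proteinase K. Linear DNA quantified on gel; CC50 is the mean of two or more assays.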

The subject of experiment [2] is Staphylococcus aureus. The experiment is described as follows: Activity at Staphylococcus aureus DNA topoisomerase 4 subunit ParC S80F mutant.
Experiment [3] has as its system Staphylococcus aureus. Description: Activity at Staphylococcus aureus wild-type GyrA. The method, boiled down:
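Recombinant S. aureus gyrase (wild-type GyrA with His-tagged GyrB; 250 U per μg). SDS/proteinase K stop. Gel quantitation of linear cleavage product gave CC50, the mean of two or more assays.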

The test system of experiment [4] is DNA gyrase subunit A (Staphylococcus aureus), P20831 [S84L]. Description: Activity at Staphylococcus aureus wild-type GyrA S84L mutant.
In experiment [5] the test system is Staphylococcus aureus. Description: Antimicrobial activity against Staphylococcus aureus CB190 by broth microdilution method. The class given is functional. (In general: Broth dilution looks for growth in wells or tubes with falling amounts of substance.)
Experiment [6] concerns Staphylococcus aureus. The experiment is described as follows: Antimicrobial activity against Staphylococcus aureus CB811 harboring quinolone-resistant gyrA S84L mutant gene by broth microdilution method. The format is functional. In short, it runs like this: (§1)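 CLSI broth microdilution MIC in cation-adjusted Mueller-Hinton (MHII) broth supplemented with 0.002% (vol/vol) polysorbate 80, included to limit compound loss to plastic surfaces.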

Experiment [7] relates to Staphylococcus aureus. Description: Antimicrobial activity against Staphylococcus aureus CB808 harboring quinolone-resistant parC S80F mutant gene by broth microdilution method. The class given is functional. In short, it runs like this:
as §1

Experiment [8] has as its system Staphylococcus aureus. The experiment is described as follows: Antimicrobial activity against Staphylococcus aureus CB814 harboring fluoroquinolone-resistant gyrA S84L and parC S80F mutant genes by broth microdilution method. The format is functional. The method, boiled down: as §1
The subject of experiment [9] is Staphylococcus aureus. The experiment is described as follows: Antimicrobial activity against Staphylococcus aureus CB370 harboring rifampin-resistant rpoB H481Y mutant gene by broth microdilution method. The class given is functional. In short, it runs like this:
as §1

Experiment [10] concerns Staphylococcus aureus. Description: Antimicrobial activity against Staphylococcus aureus CB812 harboring rpo B H481Y and gyrA S84L mutant genes by broth microdilution method. The format is functional. In short, it runs like this:
as §1

For experiment [11], the system named is Staphylococcus aureus. The experiment is described as follows: Antimicrobial activity against Staphylococcus aureus CB809 harboring rpoB H481Y and parC S80F mutant genes by broth microdilution method.
Experiment [12] has as its system Staphylococcus aureus. The experiment is described as follows: Antimicrobial activity against Staphylococcus aureus CB815 harboring rpoB H481Y, gyrA S84L and parC S80F mutant genes by broth microdilution method.

In the case of `Cc1c(N2CC[C@@H](N)C2)c(F)cn2c(=O)c(C(=O)O)cc(C3CC3)c12`, the CC50 with Staphylococcus aureus [1] came to 60 nM; in the experiment on Staphylococcus aureus [2], 1100 nM; in the experiment with Staphylococcus aureus [3] it was 90 nM; in [4], 900 nM. Besides, the MIC with Staphylococcus aureus [5] was 0.015 µg/mL (≈ 0.0434 µM); with Staphylococcus aureus [6], 0.03 µg/mL (≈ 0.0869 µM); with Staphylococcus aureus [7], 0.03 µg/mL (≈ 0.0869 µM); in the experiment on Staphylococcus aureus [8] it was 0.5 µg/mL (≈ 1.45 µM); against Staphylococcus aureus [9] it was 0.015 µg/mL (≈ 0.0434 µM); in the experiment on Staphylococcus aureus [10] it was 0.03 µg/mL (≈ 0.0869 µM). The MIC against Staphylococcus aureus [11] was 0.03 µg/mL (≈ 0.0869 µM); against Staphylococcus aureus [12], 0.25 µg/mL (≈ 0.724 µM).

Values taken from ChEMBL document CHEMBL1275434, “In vitro evaluation of CBR-2092, a novel rifamycin-quinolone hybrid antibiotic: studies of the mode of action in Staphylococcus aureus” (Antimicrob Agents Chemother, 2008).
